Measured values taken from ChEMBL document CHEMBL1152460, “Phenotypic characterization of resistant Val36 variants of hepatitis C virus NS3-4A serine protease” (Antimicrob Agents Chemother, 2008).

Legend:
Hepatitis C virus [1] = assay: Antiviral activity against HCV Con1-mADE replicon with NS3 serine protease V36M/R155K double mutation in human HuH7 cells after 48 hrs by RNA replicon assay relative to wild type; type: functional, Hepacivirus hominis, subtype 1b Con1-mADE, Huh-7
Method in brief: (§1)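 Stable genotype 1b Con1 subgenomic neo replicon cell lines carried three adaptive mutations. They were made by electroporating T7 runoff transcripts (ScaI-linearized template) into naive Huh-7 cells, selected with 0.5 mg/ml G418 and kept in 0.25 mg/ml. Mutations were confirmed by RT-PCR sequencing. EC50 came from a 48-h assay, at least three independent assays, mean ± SD. Fold change = variant mean EC50 / wild-type EC50.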

Hepatitis C virus [2] = assay: Antiviral activity against HCV Con1-mADE replicon with NS3 serine protease V36A/R155T double mutation in human HuH7 cells after 48 hrs by RNA replicon assay relative to wild type; type: functional, Hepacivirus hominis, subtype 1b Con1-mADE, Huh-7; method in brief: as §1
Hepatitis C virus [3] = assay: Antiviral activity against HCV Con1-mADE replicon with NS3 serine protease V36A mutation in human HuH7 cells after 48 hrs by RNA replicon assay relative to wild type; type: functional, Hepacivirus hominis, subtype 1b Con1-mADE, Huh-7; method in brief: as §1
Hepatitis C virus [4] = assay: Antiviral activity against HCV Con1-mADE replicon with NS3 serine protease V36L mutation in human HuH7 cells after 48 hrs by RNA replicon assay relative to wild type; type: functional, Hepacivirus hominis, subtype 1b Con1-mADE, Huh-7; method in brief: as §1
Hepatitis C virus [5] = assay: Antiviral activity against HCV Con1-mADE replicon with NS3 serine protease V36A/R155K double mutation in human HuH7 cells after 48 hrs by RNA replicon assay relative to wild type; type: functional, Hepacivirus hominis, subtype 1b Con1-mADE, Huh-7; method in brief: as §1
Hepatitis C virus [6] = assay: Antiviral activity against HCV Con1-mADE replicon with NS3 serine protease V36M/R155K double mutation in human HuH7 cells after 48 hrs by RNA replicon assay; type: functional, organism-based, Hepacivirus hominis; settings: subtype 1b Con1-mADE, Huh-7, 48 h; method in brief: as §1
Hepatitis C virus [7] = assay: Antiviral activity against HCV Con1-mADE replicon with NS3 serine protease V36A mutation in human HuH7 cells after 48 hrs by RNA replicon assay; type: functional, organism-based, Hepacivirus hominis; settings: subtype 1b Con1-mADE, Huh-7, 48 h; method in brief: as §1
Hepatitis C virus [8] = assay: Antiviral activity against HCV Con1-mADE replicon with NS3 serine protease V36A/R155K double mutation in human HuH7 cells after 48 hrs by RNA replicon assay; type: functional, organism-based, Hepacivirus hominis; settings: subtype 1b Con1-mADE, Huh-7, 48 h; method in brief: as §1
Hepatitis C virus [9] = assay: Antiviral activity against HCV Con1-mADE replicon with NS3 serine protease V36M/R155T double mutation in human HuH7 cells after 48 hrs by RNA replicon assay relative to wild type; type: functional, Hepacivirus hominis, subtype 1b Con1-mADE, Huh-7; method in brief: as §1
Hepatitis C virus [10] = assay: Antiviral activity against HCV Con1-mADE replicon with NS3 serine protease V36M mutation in human HuH7 cells after 48 hrs by RNA replicon assay relative to wild type; type: functional, Hepacivirus hominis, subtype 1b Con1-mADE, Huh-7; method in brief: as §1
Hepatitis C virus [11] = assay: Antiviral activity against HCV Con1-mADE replicon with NS3 serine protease V36M/R155T double mutation in human HuH7 cells after 48 hrs by RNA replicon assay; type: functional, organism-based, Hepacivirus hominis; settings: subtype 1b Con1-mADE, Huh-7, 48 h; method in brief: as §1
Hepatitis C virus [12] = assay: Antiviral activity against wild type Con1-mADE HCV replicon in human HuH7 cells after 48 hrs by RNA replicon assay; type: functional, organism-based, Hepacivirus hominis; settings: subtype 1b Con1-mADE, Huh-7, 48 h; method in brief: as §1
Hepatitis C virus [13] = assay: Antiviral activity against HCV Con1-mADE replicon with NS3 serine protease T54A mutation in human HuH7 cells after 48 hrs by RNA replicon assay; settings: subtype 1b Con1-mADE, Huh-7, 48 h
Hepatitis C virus [14] = assay: Antiviral activity against HCV Con1-mADE replicon with NS3 serine protease V36A/R155T double mutation in human HuH7 cells after 48 hrs by RNA replicon assay; type: functional, organism-based, Hepacivirus hominis; settings: subtype 1b Con1-mADE, Huh-7, 48 h; method in brief: as §1
Hepatitis C virus [15] = assay: Antiviral activity against HCV Con1-mADE replicon with NS3 serine protease V36M mutation in human HuH7 cells after 48 hrs by RNA replicon assay; type: functional, organism-based, Hepacivirus hominis; settings: subtype 1b Con1-mADE, Huh-7, 48 h; method in brief: as §1
Hepatitis C virus [16] = assay: Antiviral activity against HCV Con1-mADE replicon with NS3 serine protease V36L mutation in human HuH7 cells after 48 hrs by RNA replicon assay; type: functional, organism-based, Hepacivirus hominis; settings: subtype 1b Con1-mADE, Huh-7, 48 h; method in brief: as §1
Hepatitis C virus [17] = assay: Antiviral activity against HCV Con1-mADE replicon with NS3 serine protease V36A/T54A double mutation in human HuH7 cells after 48 hrs by RNA replicon assay relative to wild type; type: functional, Hepacivirus hominis, subtype 1b Con1-mADE, Huh-7
Method in brief: (§2)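 Stable HCV genotype 1b subgenomic replicon (Con1-mADE, neo) cell lines made by electroporating ScaI-linearized T7 runoff RNA into naïve Huh-7 cells; selected in 0.5 mg/ml G418, maintained in 0.25 mg/ml; NS3 substitutions confirmed by RT-PCR sequencing. EC50 from 48-h replicon RNA reduction assay, ≥3 independent experiments, mean ± SD; fold change = variant mean EC50 / wild-type mean EC50.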

NS3 protease [18] = target: NS3 protease (Hepacivirus C, UniProt C1KIQ2, V36M); assay: Inhibition of HCV genotype 1a NS3 protease V36M mutant expressed in Escherichia coli BL21 (DE3); set-up: species or system Hepatitis C virus subtype 1a
Method in brief: (§3)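 NS3 protease domain (genotype 1a isolate 3201 or 1b isolate 3111) was expressed in E. coli BL21(DE3) with 5 h, 1 mM IPTG at 25°C, then purified by Talon and gel filtration. Enzyme was preincubated with 5 μM KK4A cofactor (10 min 25°C, 10 min 30°C), then inhibitor 60 min at 30°C, then 5 μM RET-S1 FRET substrate 20 min at 30°C. Substrate turnover was 10–20%. IC50(1 h) was fitted; 3–5 experiments, mean ± SD.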

Hepatitis C virus [19] = assay: Antiviral activity against HCV Con1-mADE replicon with NS3 serine protease V36M/A156T double mutation in human HuH7 cells after 48 hrs by RNA replicon assay; type: functional, organism-based, Hepacivirus hominis; settings: subtype 1b Con1-mADE, Huh-7, 48 h; method in brief: as §1
Hepatitis C virus [20] = assay: Antiviral activity against HCV Con1-mADE replicon with NS3 serine protease V36A/T54A double mutation in human HuH7 cells after 48 hrs by RNA replicon assay; type: functional, organism-based, Hepacivirus hominis; settings: subtype 1b Con1-mADE, Huh-7, 48 h; method in brief: as §1
Hepatitis C virus [21] = assay: Antiviral activity against HCV Con1-mADE replicon with NS3 serine protease V36G mutation in human HuH7 cells after 48 hrs by RNA replicon assay; type: functional, organism-based, Hepacivirus hominis; settings: subtype 1b Con1-mADE, Huh-7, 48 h; method in brief: as §1
Hepatitis C virus [22] = assay: Antiviral activity against HCV genotype 1 infected in patient assessed as log10 reduction in plasma HCV RNA level at 750 mg dosed every 8 hrs measured after 2 days; type: functional, Hepacivirus hominis
Hepatitis C virus [23] = assay: Antiviral activity against HCV Con1-mADE replicon with NS3 serine protease V36M/A156T double mutation in human HuH7 cells after 48 hrs by RNA replicon assay relative to wild type; type: functional, Hepacivirus hominis, subtype 1b Con1-mADE, Huh-7; method in brief: as §2
Hepatitis C virus [24] = assay: Antiviral activity against HCV Con1-mADE replicon with NS3 serine protease T54A mutation in human HuH7 cells after 48 hrs by RNA replicon assay relative to wild type
NS3 protease [25] = target: NS3 protease (Hepacivirus C, UniProt C1KIQ2, V36L); assay: Inhibition of HCV genotype 1a NS3 protease V36L mutant expressed in Escherichia coli BL21 (DE3); set-up: species or system Hepatitis C virus subtype 1a; method in brief: as §3
[26] = Inhibition of wild type HCV genotype 1a NS3 protease expressed in Escherichia coli BL21 (DE3) measured after 1 hr
Hepatitis C virus [27] = assay: Selectivity ratio of IC50 for HCV genotype 1b NS3 protease V36A mutant to IC50 for wild type HCV genotype 1b NS3 protease; set-up: species or system Hepatitis C virus subtype 1b
Method in brief: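 Purified genotype 1b NS3 protease domain (wild-type isolate 3111 or V36A), E. coli BL21(DE3)-expressed, preincubated with 5 μM KK4A cofactor peptide 10 min 25°C then 10 min 30°C; inhibitor 60 min 30°C; then 5 μM RET-S1 FRET depsipeptide 20 min 30°C, 10–20% turnover. IC50(1 h) fitted; fold change = variant/wild-type IC50, 3–5 independent experiments, mean ± SD.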

Hepatitis C virus [28] = assay: Inhibition of wild type HCV genotype 1b NS3 protease expressed in Escherichia coli BL21 (DE3); set-up: species or system Hepatitis C virus subtype 1b
Method in brief: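 NS3 protease domain (genotype 1a isolate 3201 or 1b isolate 3111) induced 5 h with 1 mM IPTG at 25°C and purified by Talon affinity and gel filtration. Preincubated with 5 μM KK4A cofactor peptide, then with inhibitor 60 min at 30°C. Then 20 min at 30°C with 5 μM RET-S1 FRET depsipeptide, reading product release at 10–20% turnover. IC50(1 h) by curve fit; 3–5 independent experiments, mean ± SD.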

NS3 protease [29] = target: NS3 protease (Hepacivirus C, UniProt C1KIQ2, R155K/V36M); assay: Inhibition of HCV genotype 1a NS3 protease V36M/R155K double mutant expressed in Escherichia coli BL21 (DE3); set-up: species or system Hepatitis C virus subtype 1a; method in brief: as §3
Hepatitis C virus [30] = assay: Antiviral activity against HCV Con1-mADE replicon with NS3 serine protease V36G mutation in human HuH7 cells after 48 hrs by RNA replicon assay relative to wild type; type: functional, Hepacivirus hominis, subtype 1b Con1-mADE, Huh-7; method in brief: as §2
Hepatitis C virus [31] = assay: Inhibition of HCV genotype 1b NS3 protease V36A mutant expressed in Escherichia coli BL21 (DE3); set-up: species or system Hepatitis C virus subtype 1b; method in brief: as §3
Hepatitis C virus [32] = assay: Antiviral activity against HCV genotype 1 infected in patient assessed as logarithmic maximal reduction in plasma HCV RNA level at 750 mg dosed every 8 hrs measured after 14 days; type: functional, Hepacivirus hominis

SMILES | fold change (FC) (Hepatitis C virus [1]) | fold change (FC) (Hepatitis C virus [2]) | fold change (FC) (Hepatitis C virus [3]) | fold change (FC) (Hepatitis C virus [4]) | fold change (FC) (Hepatitis C virus [5]) | EC50 (Hepatitis C virus [6]) | EC50 (Hepatitis C virus [7]) | EC50 (Hepatitis C virus [8]) | fold change (FC) (Hepatitis C virus [9]) | fold change (FC) (Hepatitis C virus [10]) | EC50 (Hepatitis C virus [11]) | EC50 (Hepatitis C virus [12]) | EC50 (Hepatitis C virus [13]) | EC50 (Hepatitis C virus [14]) | EC50 (Hepatitis C virus [15]) | further results
NC(=O)c1ncn([C@@H]2O[C@H](CO)[C@@H](O)[C@H]2O)n1 [RIBAVIRIN] | 0.7 | 0.7 | 0.8 | 0.4 | 0.6 | 41 µM | 43 µM | 36 µM | 0.6 | 0.6 | 36 µM | 58 µM | 22 µM | 42 µM | 33 µM | –
CCC[C@H](NC(=O)[C@@H]1[C@H]2CCC[C@H]2CN1C(=O)[C@@H](NC(=O)[C@@H](NC(=O)c1cnccn1)C1CCCCC1)C(C)(C)C)C(=O)C(=O)NC1CC1 [TELAPREVIR] | 62 | >62 | 7.4 | 2.2 | 40 | 30 µM | 3.6 µM | 20 µM | >62 | 7 | > 30 µM | 0.49 µM | 3 µM | > 30 µM | 3.4 µM | EC50 (Hepatitis C virus [16]): 1100 nM; fold change (FC) (Hepatitis C virus [17]): 20.1; IC50 (NS3 protease [18]): 270 nM; EC50 (Hepatitis C virus [19]): > 30 µM; EC50 (Hepatitis C virus [20]): 9.7 µM; EC50 (Hepatitis C virus [21]): 5.4 µM; Activity (Hepatitis C virus [22]): 3; fold change (FC) (Hepatitis C virus [23]): >62; fold change (FC) (Hepatitis C virus [24]): 6.3; IC50 (NS3 protease [25]): 130 nM; IC50 [26]: 50 nM; fold change (FC) (Hepatitis C virus [27]): 3.6; IC50 (Hepatitis C virus [28]): 63 nM; IC50 (NS3 protease [29]): 3.4 µM; fold change (FC) (Hepatitis C virus [30]): 11.2; IC50 (Hepatitis C virus [31]): 230 nM; Activity (Hepatitis C virus [32]): 4.65
